{"source": "paper PMC7983942", "about": "(Clinical Pharmacology and Therapeutics, 2020)", "key": {"[1]": {"target": "T1, OATP1B1*1A (Homo sapiens, UniProt Q9Y6L6)", "T1 sequence (Q9Y6L6 1-691)": "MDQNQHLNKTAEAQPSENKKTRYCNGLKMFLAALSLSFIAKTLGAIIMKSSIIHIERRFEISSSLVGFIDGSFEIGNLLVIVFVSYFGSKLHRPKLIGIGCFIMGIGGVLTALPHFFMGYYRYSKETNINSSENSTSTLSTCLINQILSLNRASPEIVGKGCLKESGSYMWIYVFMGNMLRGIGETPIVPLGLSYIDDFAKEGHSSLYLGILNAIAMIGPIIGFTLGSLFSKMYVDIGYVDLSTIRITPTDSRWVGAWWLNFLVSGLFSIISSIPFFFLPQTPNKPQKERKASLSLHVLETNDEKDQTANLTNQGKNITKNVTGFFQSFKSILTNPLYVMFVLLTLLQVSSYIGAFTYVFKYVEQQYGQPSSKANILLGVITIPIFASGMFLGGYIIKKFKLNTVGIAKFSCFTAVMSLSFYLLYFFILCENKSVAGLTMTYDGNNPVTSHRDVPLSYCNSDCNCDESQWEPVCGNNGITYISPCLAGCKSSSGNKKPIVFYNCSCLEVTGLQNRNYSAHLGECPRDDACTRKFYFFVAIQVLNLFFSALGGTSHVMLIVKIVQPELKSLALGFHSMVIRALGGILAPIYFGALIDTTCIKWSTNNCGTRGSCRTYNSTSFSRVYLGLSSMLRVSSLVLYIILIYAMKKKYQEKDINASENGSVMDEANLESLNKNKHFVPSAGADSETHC", "experiment": "Uptake into transporter-transfected vs wild-type HEK293 cells", "type": "in vitro ADME", "details": "experiment 3, substrate 1 µM, 2 minutes", "procedure,_shortened": "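HEK293 cells stably transfected with OATP1B1*1A, OATP1B3 or OATP2B1, plus wild-type cells, were seeded on poly-D-lysine plates. Culture was 48 h at 37°C in DMEM with 10% FBS, pyruvate, nonessential amino acids and GlutaMAX. Test compound was 1 µM for 2 min; rosuvastatin probe was 1 µM over 2–4 min. Cells were washed four times in ice-cold buffer and lysed in methanol with internal standard. Readouts were uptake ratio versus wild-type and glucuronide/probe ratio of ratios; mean ± SD, n=3 in one experiment.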"}, "[2]": {"target": "T2, OATP1B1*15 (Homo sapiens, UniProt Q9Y6L6, N130D/V174A)", "T2 sequence (Q9Y6L6 1-691 N130D/V174A)": "T1 sequence (Q9Y6L6 1-691) with N130D, V174A", "experiment": "Uptake into OATP1B1 variant-transfected vs wild-type HEK293 cells", "type": "in vitro ADME", "details": "for Uptake ratio (vs. wild‐type HEK293 cells): 2 minutes", "procedure,_shortened": "(§1)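 HEK293 cells stably expressing an OATP1B1 variant, alongside wild-type HEK293, were seeded at 0.5–1.2 × 10⁵ cells/well on poly-D-lysine plates. They grew 48 h at 37°C and 5% CO₂ in DMEM with 10% FBS, 1% pyruvate, nonessential amino acids and GlutaMAX. Substrate was 1 µM (0.5 µM where footnoted) for 2 min, then four ice-cold buffer washes and methanol lysis with internal standard. Uptake ratio (transfected/wild-type) is expressed as % of OATP1B1*14 in the same experiment; n=3 determinations.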"}, "[3]": {"target": "T3, OATP1B1*5 (Homo sapiens, UniProt Q9Y6L6, V174A)", "T3 sequence (Q9Y6L6 1-691 V174A)": "T1 sequence (Q9Y6L6 1-691) with V174A", "experiment": "Uptake into OATP1B1 variant-transfected vs wild-type HEK293 cells", "type": "in vitro ADME", "details": "for Uptake ratio (vs. wild‐type HEK293 cells): 2 minutes", "procedure,_shortened": "as §1"}, "[4]": {"target": "T4, OATP1B1*14 (Homo sapiens, UniProt Q9Y6L6, N130D/P155T)", "T4 sequence (Q9Y6L6 1-691 N130D/P155T)": "T1 sequence (Q9Y6L6 1-691) with N130D, P155T", "experiment": "Uptake into OATP1B1 variant-transfected vs wild-type HEK293 cells", "type": "in vitro ADME", "details": "substrate 1 µM; for Uptake ratio as percentage of OATP1B1*14 in the same experiment: OATP1B1*14 (reference); for Uptake ratio (vs. wild‐type HEK293 cells): OATP1B1*14, 2 minutes"}, "[5]": {"experiment": "Fasting plasma concentrations in healthy volunteers by SLCO1B1 genotype", "details": "for Plasma concentration, ratio to control (95% CI) / Plasma concentration, geometric mean (95% CI): fasting, adjusted for sex; for Mean fasting plasma concentration, lower in women than in men: women vs men, 356 healthy volunteers"}, "[6]": {"target": "T5, OAT2 (Homo sapiens, UniProt Q9Y694)", "T5 sequence (Q9Y694 1-548)": "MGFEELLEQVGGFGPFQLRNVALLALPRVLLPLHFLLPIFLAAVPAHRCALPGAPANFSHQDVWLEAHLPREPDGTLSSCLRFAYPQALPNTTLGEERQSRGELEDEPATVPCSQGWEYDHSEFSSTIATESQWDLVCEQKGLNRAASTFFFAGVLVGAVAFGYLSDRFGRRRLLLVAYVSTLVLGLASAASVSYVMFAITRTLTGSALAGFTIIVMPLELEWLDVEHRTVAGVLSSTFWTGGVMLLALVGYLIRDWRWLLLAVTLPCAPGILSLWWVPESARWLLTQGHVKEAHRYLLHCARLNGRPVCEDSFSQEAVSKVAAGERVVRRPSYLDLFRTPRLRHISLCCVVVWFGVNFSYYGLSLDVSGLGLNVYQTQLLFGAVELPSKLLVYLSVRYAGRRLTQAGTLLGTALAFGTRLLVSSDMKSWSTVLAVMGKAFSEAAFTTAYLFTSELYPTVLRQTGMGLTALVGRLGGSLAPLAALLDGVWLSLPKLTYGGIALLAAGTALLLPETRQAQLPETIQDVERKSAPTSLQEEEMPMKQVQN", "experiment": "Uptake into transporter-transfected vs wild-type HEK293 cells", "type": "in vitro ADME", "details": "cyclic guanosine monophosphate 0.5 µM, two to four minutes", "procedure,_shortened": "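Transfected HEK293 lines were OAT2 and OCT1, each run against wild-type cells, seeded on poly-D-lysine plates. Culture was 48 h at 37°C in DMEM with 10% FBS plus 1% gentamycin, 1% sodium pyruvate and 50 µg/mL hygromycin B. Probes were cyclic GMP 0.5 µM (OAT2) and metformin 20 µM (OCT1), over 2–4 min; test compound was 1 µM for 2 min. After four ice-cold washes and methanol lysis, the uptake ratio versus wild-type and the ratio of ratios were derived; n=3 in one experiment.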"}, "[7]": {"details": "SLCO1B1 c.521 C/C genotype (n = 13)"}, "[8]": {"details": "SLCO1B1 c.521 T/C genotype (n = 113)"}, "[9]": {"details": "SLCO1B1 c.521 T/T genotype (control; n = 230)"}}, "note": "Positions count from the first letter of the chain named.", "data": [{"smiles": "CC(C)n1c(/C=C/C(O)CC(O)CC(=O)O)c(-c2ccc(F)cc2)c2ccccc21", "note": "(stereo not drawn) [Fluvastatin, fluvastatin]", "values": [{"measurement": "Uptake ratio (vs. wild‐type HEK293 cells)", "setting": "[1]", "value": "2.7 ± 0.1"}, {"measurement": "Uptake ratio as percentage of OATP1B1*14 in the same experiment", "setting": "[2]; experiment 1, substrate 1 µM", "value": 47, "unit": "%"}, {"measurement": "Uptake ratio (vs. wild‐type HEK293 cells)", "setting": "[2]; experiment 1, substrate 1 µM", "value": "1.5 ± 0.1"}, {"measurement": "Uptake ratio as percentage of OATP1B1*14 in the same experiment", "setting": "[2]; experiment 2, substrate 1 µM", "value": 48, "unit": "%"}, {"measurement": "Uptake ratio (vs. wild‐type HEK293 cells)", "setting": "[2]; experiment 2, substrate 1 µM", "value": "1.5 ± 0.1"}, {"measurement": "Uptake ratio as percentage of OATP1B1*14 in the same experiment", "setting": "[3]; experiment 1, substrate 1 µM", "value": 56, "unit": "%"}, {"measurement": "Uptake ratio (vs. wild‐type HEK293 cells)", "setting": "[3]; experiment 1, substrate 1 µM", "value": "1.8 ± 0.2"}, {"measurement": "Uptake ratio as percentage of OATP1B1*14 in the same experiment", "setting": "[3]; experiment 2, substrate 1 µM", "value": 61, "unit": "%"}, {"measurement": "Uptake ratio (vs. wild‐type HEK293 cells)", "setting": "[3]; experiment 2, substrate 1 µM", "value": "1.9 ± 0.1"}, {"measurement": "Uptake ratio as percentage of OATP1B1*14 in the same experiment", "setting": "[4]; experiment 1", "value": 100, "unit": "%"}, {"measurement": "Uptake ratio as percentage of OATP1B1*14 in the same experiment", "setting": "[4]; experiment 2", "value": 100, "unit": "%"}, {"measurement": "Uptake ratio (vs. wild‐type HEK293 cells)", "setting": "[4]; experiment 1", "value": "3.2 ± 0.1"}, {"measurement": "Uptake ratio (vs. wild‐type HEK293 cells)", "setting": "[4]; experiment 2", "value": "3.1 ± 0.1"}, {"measurement": "Uptake ratio (vs. wild‐type HEK293 cells)", "setting": "[4]; experiment 3", "value": "4.4 ± 0.1"}]}, {"smiles": "C[C@H](CCC(=O)NCC(=O)O)[C@H]1CC[C@H]2[C@@H]3[C@H](O)C[C@@H]4C[C@H](O)CC[C@]4(C)[C@H]3CC[C@]12C", "note": "[GCDCA, Glycochenodeoxycholate]", "values": [{"measurement": "Plasma concentration, ratio to control (95% CI)", "setting": "[5]; C/C genotype (n = 13) vs T/T", "value": "1.35 (0.865, 2.11)"}, {"measurement": "Plasma concentration, geometric mean (95% CI)", "setting": "[5]; [7]", "value": "567 (367, 876) ng/mL"}, {"measurement": "Plasma concentration, geometric mean (95% CI)", "setting": "[5]; [8]", "value": "378 (326, 438) ng/mL"}, {"measurement": "Plasma concentration, geometric mean (95% CI)", "setting": "[5]; [9]", "value": "419 (378, 465) ng/mL"}, {"measurement": "Plasma concentration, ratio to control (95% CI)", "setting": "[5]; T/C genotype (n = 113) vs T/T", "value": "0.900 (0.751, 1.08)"}, {"measurement": "Mean fasting plasma concentration, lower in women than in men", "setting": "[5]", "value": "~ 20%"}]}, {"smiles": "C[C@H](CCC(=O)NCC(=O)O)[C@H]1CC[C@H]2[C@@H]3CC[C@@H]4C[C@H](O)CC[C@]4(C)[C@H]3C[C@H](O)[C@]12C", "note": "[GDCA, glycodeoxycholate]", "values": [{"measurement": "Plasma concentration, ratio to control (95% CI)", "setting": "[5]; C/C genotype (n = 13) vs T/T", "value": "1.16 (0.675, 1.98)"}, {"measurement": "Plasma concentration, geometric mean (95% CI)", "setting": "[5]; [7]", "value": "141 (83.3, 237) ng/mL"}, {"measurement": "Plasma concentration, geometric mean (95% CI)", "setting": "[5]; [8]", "value": "124 (104, 149) ng/mL"}, {"measurement": "Plasma concentration, geometric mean (95% CI)", "setting": "[5]; [9]", "value": "122 (107, 138) ng/mL"}, {"measurement": "Plasma concentration, ratio to control (95% CI)", "setting": "[5]; T/C genotype (n = 113) vs T/T", "value": "1.02 (0.822, 1.27)"}, {"measurement": "Mean fasting plasma concentration, lower in women than in men", "setting": "[5]", "value": "~ 20%"}]}, {"smiles": "Nc1nc2c(ncn2[C@@H]2O[C@@H]3COP(=O)(O)O[C@H]3[C@H]2O)c(=O)[nH]1", "note": "[cyclic guanosine monophosphate]", "values": [{"measurement": "Uptake ratio (vs. wild‐type HEK293 cells), probe", "setting": "[6]", "value": "23.6 ± 0.58"}]}]}
